Results collected from several papers.
P2RY14: P2Y purinoceptor 14 (P2RY14, Homo sapiens, UniProt Q15391)
Nuclear receptor subfamily 4 group A member 2: Nuclear receptor subfamily 4 group A member 2 (Homo sapiens, UniProt P43354)

| Compound | target | assay | system | setting | measurement | value |
| --- | --- | --- | --- | --- | --- | --- |
| CCCCC(=O)Nc1ccc(-c2ccc3ncn(CCC)c(=O)c3c2)cn1 | Tyrosine-protein kinase JAK3, JH1 (JAK3, Homo sapiens, UniProt P52333) | binding, competition with immobilised ligand |  | 0.5 µM | remaining binding | 100% |
| NC/C(=C\F)COc1cccc(Cn2c(=S)[nH]c(=O)c3[nH]cnc32)c1 | Eosinophil peroxidase (Homo sapiens, UniProt P11678) | enzyme activity, inhibitor |  | 15 µM | remaining activity | 41.3% |
| O=C(N[C@@H](Cc1c[nH]c2ccccc12)C(=O)O)c1cscn1 | P2RY14 | cAMP, antagonist | HEK293 | 0.1 µM | inhibition | 60.5% |
| CCN(CC)Cc1cc(Nc2ccnc3cc(Cl)ccc23)ccc1O | Nuclear receptor subfamily 4 group A member 2 | thermal stability, DSF |  | 100 µM | ΔTm | -0.09 °C |
| O=C(N[C@@H](Cc1c[nH]c2ccccc12)C(=O)O)C1c2ccccc2Oc2ccccc21 | P2RY14 | cAMP, antagonist | HEK293 | 0.1 µM | inhibition | 18.9% |
| Cc1onc(-c2ccccc2)c1-c1ccc(S(N)(=O)=O)cc1 | Nuclear receptor subfamily 4 group A member 2 | thermal stability, DSF |  | 100 µM | ΔTm | -1 °C |
| CC(C)OC(=O)[C@H](Cc1c[nH]c2ccccc12)NC(=O)c1ccc2c(c1)OCO2 | P2RY14 | cAMP, antagonist | HEK293 | 0.1 µM | inhibition | 10.7% |
| C#Cc1cc(-c2cc(Nc3nc(N[C@@H](C)c4ccc(F)cn4)ncc3Cl)n[nH]2)ccc1C=O | Ribosomal protein S6 kinase alpha-4 (RPS6KA4, Homo sapiens, UniProt O75676) | enzyme activity, inhibitor |  | 0.2 µM | inhibition | 8.79% |
| CC(C)OC(=O)[C@H](Cc1c[nH]c2ccccc12)NC(=O)COc1ccccc1 | P2RY14 | cAMP, antagonist | HEK293 | 0.1 µM | inhibition | 79.3% |
| Cc1cc(O)c(-c2ccc([C@@H](C)CN(C)C)cc2)c2c1[nH]c(=O)c1sccc12 | Eukaryotic elongation factor 2 kinase (EEF2K, Homo sapiens, UniProt O00418) | enzyme activity, inhibitor |  | 0.1 µM | inhibition | 9.25% |
| COc1ccc2oc(-c3ccc4nc(N)oc4c3)c/c(=N\c3ccccc3NC(=O)CCN)c2c1 | Tyrosine-protein kinase JAK3 (JAK3, Homo sapiens, UniProt P52333) | binding |  | 1 µM | remaining binding | 93% |
| C1=C/COCc2cc(ccc2OCCN2CCCC2)Nc2nccc(n2)-c2cccc(c2)COC/1 | Mitogen-activated protein kinase kinase kinase 1 (MAP3K1, Homo sapiens, UniProt Q13233) | binding |  | 0.1 µM | remaining binding | 100% |
